What was measured:
[1] = target: T1, Sodium-dependent noradrenaline transporter (Homo sapiens, UniProt P23975); experiment: Inhibition of [3H]- NE uptake in HEK cells expressing norepinephrine transporter; type: functional, cell-based, HEK293
[2] = target: T2, Sodium-dependent dopamine transporter (Homo sapiens, UniProt Q01959); experiment: Inhibition of [125I]RTI-55 binding at Dopamine transporter (DAT) expressed in HEK cells; type: cell-based, HEK293
Method in brief: (§1)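 Membranes from transfected HEK 293 cells (lysed in 2 mM HEPES/1 mM EDTA, pelleted at 30000g, resuspended in 0.32 M sucrose), ~15 μg protein per tube. GF/C filtration, counting. Duplicate competition curves; IC50 converted to Ki by Cheng–Prusoff.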

[3] = target: Monoamine transporters; Norepinephrine & dopamine (Homo sapiens) (UniProt Q01959+P23975); experiment: selectivity ratio between noradrenaline and dopamine transporter binding; type: protein assay
Monoamine transporters; Norepinephrine & dopamine (Homo sapiens), sequence (P23975 whole entry, looked up): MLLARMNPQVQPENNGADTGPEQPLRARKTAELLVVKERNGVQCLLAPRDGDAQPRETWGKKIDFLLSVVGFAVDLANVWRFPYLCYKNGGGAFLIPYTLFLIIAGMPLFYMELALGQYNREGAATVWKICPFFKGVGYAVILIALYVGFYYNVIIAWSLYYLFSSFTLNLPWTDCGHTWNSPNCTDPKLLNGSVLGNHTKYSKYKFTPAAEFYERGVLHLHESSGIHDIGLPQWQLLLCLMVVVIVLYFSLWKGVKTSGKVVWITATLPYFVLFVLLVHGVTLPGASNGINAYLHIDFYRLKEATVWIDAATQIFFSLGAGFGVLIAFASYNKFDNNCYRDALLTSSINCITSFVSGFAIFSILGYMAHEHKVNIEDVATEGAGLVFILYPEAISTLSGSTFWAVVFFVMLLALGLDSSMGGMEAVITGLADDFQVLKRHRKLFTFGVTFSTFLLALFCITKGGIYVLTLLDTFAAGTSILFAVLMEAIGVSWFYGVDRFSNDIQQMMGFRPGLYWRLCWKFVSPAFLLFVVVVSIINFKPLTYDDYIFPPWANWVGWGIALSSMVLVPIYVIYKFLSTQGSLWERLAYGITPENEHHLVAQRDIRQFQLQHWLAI
Monoamine transporters; Norepinephrine & dopamine (Homo sapiens), sequence (Q01959 whole entry, looked up): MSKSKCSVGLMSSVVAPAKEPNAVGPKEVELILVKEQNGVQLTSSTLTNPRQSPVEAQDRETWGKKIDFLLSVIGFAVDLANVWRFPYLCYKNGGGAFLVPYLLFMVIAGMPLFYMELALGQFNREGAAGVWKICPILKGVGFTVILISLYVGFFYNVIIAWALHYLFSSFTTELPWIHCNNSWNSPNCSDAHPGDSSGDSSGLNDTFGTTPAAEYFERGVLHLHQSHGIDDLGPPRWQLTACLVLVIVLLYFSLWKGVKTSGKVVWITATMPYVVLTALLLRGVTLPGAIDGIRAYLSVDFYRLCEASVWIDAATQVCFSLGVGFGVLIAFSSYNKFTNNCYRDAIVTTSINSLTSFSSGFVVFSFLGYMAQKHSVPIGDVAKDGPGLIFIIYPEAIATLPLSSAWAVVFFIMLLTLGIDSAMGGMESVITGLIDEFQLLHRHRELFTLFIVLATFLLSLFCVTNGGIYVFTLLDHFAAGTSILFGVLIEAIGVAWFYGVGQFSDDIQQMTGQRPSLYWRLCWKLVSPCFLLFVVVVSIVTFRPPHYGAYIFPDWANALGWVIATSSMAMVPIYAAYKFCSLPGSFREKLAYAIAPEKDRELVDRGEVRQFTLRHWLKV

[4] = target: T3, Sodium-dependent serotonin transporter (Homo sapiens, UniProt P31645); experiment: Inhibition of [3H]- 5-HT uptake in HEK cells expressing serotonin transporter; type: functional, cell-based, HEK293
Method in brief: (§2)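 Confluent transfected HEK 293 cells washed in PBS, scraped and suspended. Suspension preincubated with drug 10 min at 25 °C in Krebs HEPES, then [3H]DA or [3H]5-HT (20 nM final) added for another 10 min. Ended by filtration onto GF/C filters presoaked in 0.05% poly(ethylenimine), counting. Six drug concentrations, triplicate; IC50 reported.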
Target sequence in this assay (P31645 whole entry): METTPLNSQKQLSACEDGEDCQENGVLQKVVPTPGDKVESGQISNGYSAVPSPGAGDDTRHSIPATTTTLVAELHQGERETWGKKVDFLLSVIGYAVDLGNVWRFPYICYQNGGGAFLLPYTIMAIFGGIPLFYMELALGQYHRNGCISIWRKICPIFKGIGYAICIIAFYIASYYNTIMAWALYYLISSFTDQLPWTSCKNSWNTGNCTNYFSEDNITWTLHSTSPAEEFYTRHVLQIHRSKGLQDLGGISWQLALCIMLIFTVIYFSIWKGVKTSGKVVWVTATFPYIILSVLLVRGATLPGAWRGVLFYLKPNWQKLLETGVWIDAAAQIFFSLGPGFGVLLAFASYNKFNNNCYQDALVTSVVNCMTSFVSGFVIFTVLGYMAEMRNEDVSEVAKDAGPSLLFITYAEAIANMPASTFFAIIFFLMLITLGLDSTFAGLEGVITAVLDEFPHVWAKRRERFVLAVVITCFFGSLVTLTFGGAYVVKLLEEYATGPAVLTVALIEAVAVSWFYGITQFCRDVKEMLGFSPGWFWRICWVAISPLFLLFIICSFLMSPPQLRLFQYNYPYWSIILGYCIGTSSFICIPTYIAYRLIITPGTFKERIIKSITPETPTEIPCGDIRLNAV

[5] = target: Monoamine transporters; serotonin & dopamine (Homo sapiens) (UniProt P31645+Q01959); experiment: Selectivity ratio between serotonin and dopamine transporters; type: protein assay
Monoamine transporters; serotonin & dopamine (Homo sapiens), sequence (P31645 whole entry, looked up): as the sequence (P31645 whole entry) above
Monoamine transporters; serotonin & dopamine (Homo sapiens), sequence (Q01959 whole entry, looked up): as the sequence (Q01959 whole entry, looked up) above

[6] = target: T3, Sodium-dependent serotonin transporter; experiment: Ratio between [3H]5-HT reuptake and SERT binding; type: functional
Target sequence in this assay (P31645 whole entry, looked up): as the sequence (P31645 whole entry) above

[7] = target: T1, Sodium-dependent noradrenaline transporter; experiment: Inhibition of [125I]RTI-55 binding to norepinephrine transporter (NET) expressed in HEK cells; type: cell-based, HEK293
[8] = target: T2, Sodium-dependent dopamine transporter; experiment: Ratio between [3H]DA reuptake and DAT binding; type: functional
[9] = target: T3, Sodium-dependent serotonin transporter; experiment: Inhibition of [125I]RTI-55 binding to serotonin transporter (SERT) expressed in HEK cells; type: cell-based, HEK293; method in brief: as §1
Target sequence in this assay (P31645 whole entry): as above

[10] = target: T2, Sodium-dependent dopamine transporter; experiment: Inhibition of [3H]DA uptake in HEK cells expressing dopamine transporter; type: functional, cell-based, HEK293; method in brief: as §2
[11] = target: T1, Sodium-dependent noradrenaline transporter; experiment: Compound was tested for its affinity by the inhibition of [125I]RTI-55 binding at norepinephrine transporter (NET) transfected in HEK cells; type: cell-based, HEK293
Method in brief: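 Membranes from HEK 293 cells transfected with NET (lysed in 2 mM HEPES/1 mM EDTA, pelleted at 30000g, resuspended in 0.32 M sucrose), ~15 μg protein, preincubated with drug 10 min. Then [125I]RTI-55 (40–80 pM final) added in Krebs HEPES, 90 min at room temperature in dark. Filtration, counting. Competition in duplicate; IC50 converted to Ki by Cheng–Prusoff. Final DMSO 0.01%.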

T2 sequence (Q01959 whole entry): as the sequence (Q01959 whole entry, looked up) above
T1 sequence (P23975 whole entry): as the sequence (P23975 whole entry, looked up) above

Row | Structure (SMILES) | IC50 [1] | Ki [2] | Selectivity ratio [3] | IC50 [4] | Selectivity ratio [5] | Ratio [6] | Ki [7] | Ratio [8] | Ki [9] | IC50 [10] | Ki [11]
1 | CN(CCOC(c1ccccc1)c1ccccc1)CCN(C)CCc1ccc(F)cc1 | 279 nM | 30 nM | 12.3 | 1050 nM | 18.3 | 1.9 | 370 nM | 4 | 550 nM | 119 nM | 
2 | Fc1ccc(C(OCCNCCCNCCc2ccccc2)c2ccc(F)cc2)cc1 | 116 nM | 28 nM | 2.9 | 249 nM | 4.5 | 2 | 82 nM | 2.4 | 125 nM | 68 nM | 
3 | O=C(/C=C/c1ccc(Br)cc1)NCCNCCOC(c1ccc(F)cc1)c1ccc(F)cc1 | > 10000 nM | 510 nM | 3.5 | 4500 nM | 1.2 | 7.6 | 1760 nM | 2.7 | 590 nM | 1380 nM | 
4 | CN(CCOC(c1ccc(F)cc1)c1ccc(F)cc1)CCN(C)CCOC(c1ccc(F)cc1)c1ccc(F)cc1 | 2600 nM | 26 nM | 10.2 | > 10000 nM | 30.1 | > 13 | 261 nM | 32.4 | 770 nM | 830 nM | 
5 | O=C(CCc1ccccc1)NCCNCCOC(c1ccc(F)cc1)c1ccc(F)cc1 | 205 nM | 51 nM | 10.7 | 1140 nM | 10.3 | 2.2 | 545 nM | 1.8 | 523 nM | 90 nM | 
6 | CN(CCCc1ccccc1)CCCN(C)CCOC(c1ccccc1)c1ccccc1 | 143 nM | 122 nM | 0.2 | 1700 nM | 3.6 | 3.9 | 30 nM | 1.9 | 438 nM | 237 nM | 
7 | O=C1CN(CCOC(c2ccccc2)c2ccccc2)CCN1CCCc1ccccc1 | > 10 nM | 8200 nM | 1 | > 10 nM | 0.7 | > 1.7 |  | > 1.2 | 5900 nM | > 10 nM | 5850 nM

The next lines start with results.

Row | IC50 [1] | Ki [2] | Selectivity ratio [3] | IC50 [4] | Selectivity ratio [5] | Ratio [6] | Ki [7] | Ratio [8] | Ki [9] | IC50 [10] | Structure (SMILES) | Ki [11]
8 | 210 nM | 322 nM | 0.6 | 1700 nM | 4.7 | 1.1 | 194 nM | 1.1 | 1530 nM | 349 nM | CN(CCCN(C)CCc1ccccc1)CCOC(c1ccccc1)c1ccccc1 | 
9 | > 10000 nM | 1430 nM | 4.9 | 3940 nM | 0.1 | > 34.5 | 7050 nM | > 1.7 | 114 nM | > 10000 nM | O=C1CN(CCc2ccccc2)CCN1CCOC(c1ccc(F)cc1)c1ccc(F)cc1 | 
10 | 299 nM | 54 nM | 15.6 | 1990 nM | 6.5 | 5.7 | 844 nM | 0.9 | 351 nM | 47 nM | O=C(Cc1ccc(F)cc1)NCCNCCOC(c1ccc(F)cc1)c1ccc(F)cc1 | 
11 | 399 nM | 54 nM | 11.2 | 1300 nM | 10.3 | 2.3 | 604 nM | 1.5 | 556 nM | 80 nM | O=C(Cc1ccccc1)NCCNCCOC(c1ccc(F)cc1)c1ccc(F)cc1 | 
12 | 192 nM | 61 nM | 7.8 | 1230 nM | 18.8 | 1.1 | 477 nM | 1.2 | 1150 nM | 73 nM | O=C(Cc1ccccc1)NCCCNCCOC(c1ccc(F)cc1)c1ccc(F)cc1 | 

— ChEMBL document CHEMBL1132179, “Design, synthesis, and biological evaluation of novel non-piperazine analogues of 1-[2-(diphenylmethoxy)ethyl]- and 1-[2-[bis(4-fluorophenyl)methoxy]ethyl]-4-(3-phenylpropyl)piperazines as dopamine transporter inhibitors” (J Med Chem, 1999)
